Laboratory results as given in ChEMBL document CHEMBL4364294 (J Med Chem, 2019).

Columns and labels:
Conditions in all cases: in vivo; call rule not given here
[1] = Half life in C57Bl6 mouse at 10 mg/kg, po administered as single dose; format: ADME, organism-based
Method in brief: (§1)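 C57Bl/6 mice were given single intravenous or oral doses (oral at 10 and 100 mg/kg). Plasma PK parameters were CL, AUC0-inf, t1/2, Cmax and %F.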

[2] = Half life in C57Bl6 mouse at 100 mg/kg, po administered as single dose; format: ADME, organism-based; method in brief: as §1
[3] = Cmax in C57Bl6 mouse at 10 mg/kg, po administered as single dose; format: ADME, organism-based; set-up: dose 10 mg/kg, route oral; method in brief: as §1
[4] = Cmax in C57Bl6 mouse at 100 mg/kg, po administered as single dose; format: ADME, organism-based; set-up: dose 100 mg/kg, route oral; method in brief: as §1
[5] = Oral bioavailability in C57Bl6 mouse at 10 mg/kg administered as single dose; format: ADME, organism-based
Method in brief: (§2)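 C57Bl/6 mice received a single oral dose of 10 or 100 mg/kg, with iv dosing run for comparison. Plasma AUC0-inf, t1/2, Cmax and oral bioavailability (%F) were determined.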

[6] = Oral bioavailability in C57Bl6 mouse at 100 mg/kg administered as single dose; format: ADME, organism-based; method in brief: as §2
[7] = Clearance in dog at 1 mg/kg, iv administered as single dose; format: ADME, organism-based, Canis lupus familiaris
Method in brief: (§3)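 Dogs were given single intravenous doses, or oral doses from 5 to 50 mg/kg. Plasma PK parameters were CL, AUC0-inf, t1/2, Cmax and %F.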

[8] = Clearance in dog at 3 mg/kg, iv administered as single dose; format: ADME, organism-based, Canis lupus familiaris; method in brief: as §3
[9] = Clearance in dog at 10 mg/kg, iv administered as single dose; format: ADME, organism-based, Canis lupus familiaris; method in brief: as §3
[10] = Clearance in dog at 25 mg/kg, iv administered as single dose; format: ADME, organism-based, Canis lupus familiaris; method in brief: as §3
[11] = AUC (0 to infinity) in dog at 1 mg/kg, iv administered as single dose; format: ADME, organism-based, Canis lupus familiaris; set-up: dose 1 mg/kg, route intravenous, time infinity; method in brief: as §3
[12] = AUC (0 to infinity) in dog at 3 mg/kg, iv administered as single dose; format: ADME, organism-based, Canis lupus familiaris; set-up: dose 3 mg/kg, time infinity, route intravenous; method in brief: as §3
[13] = AUC (0 to infinity) in dog at 10 mg/kg, iv administered as single dose; format: ADME, organism-based, Canis lupus familiaris; set-up: dose 10 mg/kg, time infinity, route intravenous; method in brief: as §3
[14] = AUC (0 to infinity) in dog at 25 mg/kg, iv administered as single dose; format: ADME, organism-based, Canis lupus familiaris; set-up: dose 25 mg/kg, route intravenous, time infinity; method in brief: as §3
[15] = AUC (0 to infinity) in dog at 5 mg/kg, po administered as single dose; format: ADME, organism-based, Canis lupus familiaris; set-up: dose 5 mg/kg, time infinity, route oral; method in brief: as §3
[16] = AUC (0 to infinity) in dog at 15 mg/kg, po administered as single dose; format: ADME, organism-based, Canis lupus familiaris; set-up: dose 15 mg/kg, route oral, time infinity; method in brief: as §3
[17] = AUC (0 to infinity) in dog at 50 mg/kg, po administered as single dose; format: ADME, organism-based, Canis lupus familiaris; set-up: dose 50 mg/kg, route oral, time infinity; method in brief: as §3
[18] = AUC (0 to infinity) in dog at 150 mg/kg, po administered as single dose; format: ADME, organism-based, Canis lupus familiaris; set-up: dose 150 mg/kg, time infinity, route oral
[19] = Half life in dog at 1 mg/kg, iv administered as single dose; format: ADME, organism-based, Canis lupus familiaris
Method in brief: (§4)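 Dogs were dosed once, by iv injection or orally, with oral doses spanning 5 to 50 mg/kg. Plasma pharmacokinetic parameters were derived: CL, AUC0-inf, t1/2, Cmax and %F.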

[20] = Half life in dog at 3 mg/kg, iv administered as single dose; format: ADME, organism-based, Canis lupus familiaris; method in brief: as §4
[21] = Half life in dog at 10 mg/kg, iv administered as single dose; format: ADME, organism-based, Canis lupus familiaris; method in brief: as §4
[22] = Half life in dog at 25 mg/kg, iv administered as single dose; format: ADME, organism-based, Canis lupus familiaris; method in brief: as §4
[23] = Cmax in dog at 5 mg/kg, po administered as single dose; format: ADME, organism-based, Canis lupus familiaris; set-up: dose 5 mg/kg, route oral; method in brief: as §3
[24] = Cmax in dog at 15 mg/kg, po administered as single dose; format: ADME, organism-based, Canis lupus familiaris; set-up: dose 15 mg/kg, route oral; method in brief: as §3
[25] = Cmax in dog at 50 mg/kg, po administered as single dose; format: ADME, organism-based, Canis lupus familiaris; set-up: dose 50 mg/kg, route oral; method in brief: as §3
[26] = Cmax in dog at 150 mg/kg, po administered as single dose; format: ADME, organism-based, Canis lupus familiaris; set-up: dose 150 mg/kg, route oral
[27] = Oral bioavailability in dog at 5 mg/kg administered as single dose; format: ADME, organism-based, Canis lupus familiaris; method in brief: as §4
[28] = Oral bioavailability in dog at 15 mg/kg administered as single dose; format: ADME, organism-based, Canis lupus familiaris; method in brief: as §4
[29] = Oral bioavailability in dog at 50 mg/kg administered as single dose; format: ADME, organism-based, Canis lupus familiaris; method in brief: as §4
[30] = Oral bioavailability in dog at 150 mg/kg administered as single dose; format: ADME, organism-based, Canis lupus familiaris
[31] = Tmax in Sprague-Dawley rat at 10 to 50 mg/kg, po administered as single dose; format: ADME, organism-based
Method in brief: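 Sprague-Dawley rats each received one dose of drug, either iv across 10-50 mg/kg or orally at 10, 25 and 50 mg/kg. Plasma pharmacokinetics covered CL, AUC0-inf, t1/2, Cmax and Tmax. Oral bioavailability (%F) was obtained from the oral and iv exposures.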

[32] = Drug uptake in C57Bl6 mouse plasma at 50 mg/kg, po administered as single dose measured at 1 hr post-dose; format: ADME, organism-based
Method in brief: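 C57Bl/6 mice received a single oral dose of 50 mg/kg. Drug levels were compared in plasma and other organs over time after dosing.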

[33] = Toxicity in rat administered twice daily for 28 days with 2 week recovery
Method in brief: (§5)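 Rats and dogs underwent 28-day repeat-dose studies with twice-daily dosing, followed by a 2-week recovery period. The NOAEL (mg/kg/dose BID) was established, and the matching systemic exposure was reported as AUC0-inf.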

[34] = Toxicity in dog administered twice daily for 28 days with 2 week recovery; set-up: species or system Canis lupus familiaris; method in brief: as §5
[35] = AUC (0 to infinity) in rat at 250 mg/kg administered twice daily for 28 days with 2 week recovery; format: ADME, organism-based; set-up: dose 250 mg/kg, time infinity
[36] = AUC (0 to 12 hrs) in dog at 200 mg/kg administered twice daily for 28 days with 2 week recovery; format: ADME, organism-based, Canis lupus familiaris; set-up: dose 200 mg/kg, time < 12 hr

half-life [1]: 1.2 h
half-life [2]: 3.3 h
Cmax [3]: 2260 ng/mL
Cmax [4]: 14200 ng/mL
bioavailability [5]: 69%
bioavailability [6]: 87%
clearance [7]: 59.3 mL/min/kg
clearance [8]: 56.1 mL/min/kg
clearance [9]: 53.7 mL/min/kg
clearance [10]: 41.4 mL/min/kg
AUC(0-inf) [11]: 282 ng·h/mL
AUC(0-inf) [12]: 901 ng·h/mL
AUC(0-inf) [13]: 3130 ng·h/mL
AUC(0-inf) [14]: 10000 ng·h/mL
AUC(0-inf) [15]: 207 ng·h/mL
AUC(0-inf) [16]: 1040 ng·h/mL
AUC(0-inf) [17]: 8640 ng·h/mL
AUC(0-inf) [18]: 57800 ng·h/mL
half-life [19]: 2.2 h
half-life [20]: 1.6 h
half-life [21]: 4.8 h
half-life [22]: 6.9 h
Cmax [23]: 132 ng/mL
Cmax [24]: 1400 ng/mL
Cmax [25]: 7860 ng/mL
Cmax [26]: 40400 ng/mL
bioavailability [27]: 13.7%
bioavailability [28]: 22.3%
bioavailability [29]: 43%
bioavailability [30]: 71.8%
Tmax [31]: 0.5 h
Drug uptake [32]: Active
AUC(0-inf) [35]: 22500 ng·h/mL
AUC at 12 h [36]: 22600 ng·h/mL
Structure (SMILES): O[C@H](C[C@H]1c2c(F)cccc2-c2cncn21)[C@H]1CC[C@H](O)CC1 [NAVOXIMOD]
NOAEL at 28 days [33]: 250 mg/kg
NOAEL at 28 days [34]: 200 mg/kg
